Experimental data gathered from unrelated publications.
Compare with care: the assays were run in different laboratories.
Target: Ephrin type-B receptor 3 (EPHB3, Homo sapiens, UniProt P54753)
Concentration: 1 µM
Sequence (P54753 34-998, as in one of the studies): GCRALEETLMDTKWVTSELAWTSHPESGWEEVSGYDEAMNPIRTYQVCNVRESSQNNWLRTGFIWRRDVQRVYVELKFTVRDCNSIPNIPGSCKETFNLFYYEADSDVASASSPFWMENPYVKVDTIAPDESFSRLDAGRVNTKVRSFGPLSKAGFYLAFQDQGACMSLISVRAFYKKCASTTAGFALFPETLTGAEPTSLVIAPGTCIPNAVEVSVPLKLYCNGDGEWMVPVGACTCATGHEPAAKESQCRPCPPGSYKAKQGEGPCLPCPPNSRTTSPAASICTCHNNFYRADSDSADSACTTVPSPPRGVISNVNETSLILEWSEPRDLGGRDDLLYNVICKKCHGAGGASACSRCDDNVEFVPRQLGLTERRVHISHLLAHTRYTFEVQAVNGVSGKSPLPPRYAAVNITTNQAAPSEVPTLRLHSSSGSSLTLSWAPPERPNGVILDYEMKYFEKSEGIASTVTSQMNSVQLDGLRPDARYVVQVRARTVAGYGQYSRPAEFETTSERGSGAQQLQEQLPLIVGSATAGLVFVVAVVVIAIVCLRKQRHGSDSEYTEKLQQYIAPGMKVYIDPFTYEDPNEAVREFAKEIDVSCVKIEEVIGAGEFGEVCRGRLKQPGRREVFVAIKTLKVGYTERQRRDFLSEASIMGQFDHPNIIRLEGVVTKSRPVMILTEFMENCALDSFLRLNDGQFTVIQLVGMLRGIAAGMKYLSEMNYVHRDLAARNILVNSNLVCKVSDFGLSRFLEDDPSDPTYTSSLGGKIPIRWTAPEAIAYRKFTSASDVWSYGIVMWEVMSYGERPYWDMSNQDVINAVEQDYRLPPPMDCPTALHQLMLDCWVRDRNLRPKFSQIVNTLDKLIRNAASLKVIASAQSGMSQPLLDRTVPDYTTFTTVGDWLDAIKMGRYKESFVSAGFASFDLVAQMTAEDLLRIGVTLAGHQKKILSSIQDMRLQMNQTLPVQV

`C=CC(=O)N1CCC(C(=O)NCC(=O)N2CCN(c3nc(-c4cnc(N)nc4C(F)F)nc(N4CCOCC4)n3)CC2)CC1` gave a remaining binding of 98% (binding, competition with immobilised ligand).
For `O=C(NCCCN1CCOCC1)c1ccc(Nc2ncc(Cl)c(-c3ccc(Cl)s3)n2)cc1`, the remaining binding was 95% (binding, competition with immobilised ligand).
`COc1ccc2c(c1)O[C@@H](c1ccc(OC)c(OC)c1)C[C@H]2NC(=O)C1(c2ccc3c(c2)OC(F)(F)O3)CC1` gave a remaining binding of 90% (cell-free assay, competition with immobilised ligand).
The remaining binding of `O=C(NCC1CCOCC1)c1n[nH]cc1NC(=O)c1c(F)cccc1F` is reported as 100% (binding, competition with immobilised ligand).
The remaining binding of `Cc1cnc(Nc2ccc(C(=O)N3CCC(N4CCCC4)CC3)cc2)nc1-c1cc2ccccc2s1` is reported as 77% (binding, competition with immobilised ligand).
With `Cc1cc(-n2nc(Cc3cc(F)cc(C(F)(F)F)c3)nc2C)ccc1C(N)=O` the remaining binding was 100% (cell-free assay, competition with immobilised ligand).
For `N[C@H]1CCN(c2nccc(-c3cnn4ncccc34)n2)C1`, the remaining binding was 97% (binding).
`CNC(=O)Nc1ccc2c(c1)CC[C@@]21OC(=O)N(CC(=O)N(Cc2ccc(F)cc2)[C@@H](C)C(F)(F)F)C1=O` has a remaining binding of 80% (cell-free assay, competition with immobilised ligand).
The remaining binding of `O=C(c1ccc(Nc2ncc(Cl)c(-c3ccc(Cl)s3)n2)cc1)N1CCC(N2CCCC2)CC1` is reported as 88% (binding, competition with immobilised ligand).
For `C[C@@H](c1cccc(C#N)c1)n1cc(Cl)cc(C(N)=O)c1=N`, the remaining binding was 85% (cell-free assay, competition with immobilised ligand).
For `c1cnn2ncc(-c3ccnc(N4CCC45COC5)n3)c2c1`, the remaining binding was 87% (binding).
With `O=C(O)c1cc(-c2ccc(C3CCNCC3)cc2)c2ccc(-c3ccc(C(F)(F)F)cc3)cc2c1` the remaining binding was 100% (cell-free assay, competition with immobilised ligand).
For `C[C@@H]1CCN(c2nccc(-c3cnn4ncccc34)n2)C1`, the remaining binding was 100% (binding).
With `O=C1NC(c2ccccn2)Sc2ccccc21` (centres unmarked) the remaining binding was 80% (cell-free assay, competition with immobilised ligand).
With `CN(CCCC(F)(F)F)c1nccc(-c2cnn3ncccc23)n1` the remaining binding was 87% (binding).
The remaining binding of `COc1cnc(Nc2cccc(S(N)(=O)=O)c2)nc1N1CCN(c2ccccc2)CC1` is reported as 100% (binding, competition with immobilised ligand).
`F[C@@H]1CCN(c2nccc(-c3cnn4ncccc34)n2)C1` has a remaining binding of 77% (binding).
The remaining binding of `CNC(=O)[C@@H]1CC[C@@H](n2c(-c3ccc4cnccc4c3)nc3ccc(C(=O)NCc4cccc(C(N)=O)c4)cc32)C1` is reported as 100% (binding, competition with immobilised ligand).
The remaining binding of `Nc1ncc2c(n1)-c1c([nH]c3ccc(C#CC4CC4)cc13)CCCC2` is reported as 100% (binding, competition with immobilised ligand).
The remaining binding of `Cc1cnn2ncc(-c3ccnc(N(C)C)n3)c2c1` is reported as 100% (binding).
